Source: ChEMBL document CHEMBL4118059, “Hirsutane-Type Sesquiterpenes with Inhibitory Activity of Microglial Nitric Oxide Production from the Red Alga-Derived Fungus Chondrostereum sp. NTOU4196” (J Nat Prod, 2017)

Columns and labels:
[1] = Cytotoxicity against LPS-induced mouse BV2 cells assessed as cell viability at 20 uM pretreated for 15 mins followed by LPS-stimulation measured after 24 hrs by MTT assay relative to control; format: cell-based, BV-2; conditions: LPS-stimulated BV2 cells, read-out: Activity
Method in brief: (§1)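 BV-2 cells, LPS-activated, exposed to compounds at 2–20 μM. Viability was measured by MTT assay and expressed as mean ± SD of three independent experiments.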

BV-2 [2] = assay: Antineuroinflammatory activity in mouse BV2 cells assessed as inhibition of LPS-induced nitric oxide production by measuring nitrite levels at 20 uM pretreated for 15 mins followed by LPS-stimulation measured after 24 hrs by colorimetric method (reference value: 15 +/- 1 uM); format: functional
[3] = Cytotoxicity against LPS-induced mouse BV2 cells assessed as cell viability at 10 uM pretreated for 15 mins followed by LPS-stimulation measured after 24 hrs by MTT assay relative to control; format: cell-based, BV-2; conditions: LPS-stimulated BV2 cells, read-out: Activity; method in brief: as §1
BV-2 [4] = assay: Antineuroinflammatory activity in mouse BV2 cells assessed as inhibition of LPS-induced nitric oxide production pretreated for 15 mins followed by LPS-stimulation measured after 24 hrs by colorimetric method; format: functional, cell-based
BV-2 [5] = assay: Antineuroinflammatory activity in mouse BV2 cells assessed as inhibition of LPS-induced nitric oxide production at 20 uM pretreated for 15 mins followed by LPS-stimulation measured after 24 hrs by colorimetric method relative to control; format: functional
[6] = Cytotoxicity against LPS-induced mouse BV2 cells assessed as cell viability at 2 uM pretreated for 15 mins followed by LPS-stimulation measured after 24 hrs by MTT assay relative to control; format: cell-based, BV-2; conditions: LPS-stimulated BV2 cells, read-out: Activity; method in brief: as §1
[7] = Cytotoxicity against LPS-induced mouse BV2 cells assessed as cell viability at 5 uM pretreated for 15 mins followed by LPS-stimulation measured after 24 hrs by MTT assay relative to control; format: cell-based, BV-2; conditions: LPS-stimulated BV2 cells, read-out: Activity; method in brief: as §1
BV-2 [8] = assay: Antineuroinflammatory activity in mouse BV2 cells assessed as inhibition of LPS-induced nitric oxide production at 5 uM pretreated for 15 mins followed by LPS-stimulation measured after 24 hrs by colorimetric method relative to control; format: functional

C=C1C(=O)C=C2C[C@@]3(O)CC(C)(C)C[C@H]3[C@]12C
viability at 24 h, 20 µM [1]: 12% | Activity (BV-2 [2]): 4 µM | viability at 24 h, 10 µM [3]: 22%

C[C@@H]1[C@@H](O)C[C@]2(O)CC3=C(CC(C)(C)C3=O)[C@]12C
viability at 24 h, 20 µM [1]: 97% | Activity (BV-2 [2]): 11.6 µM

COc1cc(/C=C/C(=O)CC(=O)/C=C/c2ccc(O)c(OC)c2)ccc1O [CURCUMIN]
IC50 (BV-2 [4]): 6 µM

C[C@H]1[C@H](O)C[C@@]2(O)C[C@]3(O)CC(C)(C)C[C@@H]3[C@@]12C
Activity (BV-2 [2]): 13 µM

C[C@H]1C(=O)C[C@]2(O)C[C@@]3(O)CC(C)(C)C[C@H]3[C@]12C
Activity (BV-2 [2]): 11 µM

C[C@@H]1[C@@H](O)C[C@]2(O)[C@H](O)C3=CC(C)(C)C[C@H]3[C@]12C
viability at 24 h, 20 µM [1]: 87% | Activity (BV-2 [2]): 14 µM

C[C@H]1C(=O)C=C2C=C3[C@@H](O)C(C)(C)C[C@@]3(O)[C@@]21C
viability at 24 h, 20 µM [1]: 71% | Activity (BV-2 [2]): 12 µM

C[C@H]1[C@@H](O)C[C@]2(O)C[C@@]3(O)CC(C)(C)C[C@H]3[C@]12C
Activity (BV-2 [2]): 13 µM

C=C1[C@H](O)C[C@]2(O)C[C@]3(O)CC(C)(C)C[C@]3(O)[C@]12C
inhibition at 20 µM (BV-2 [5]): 47% | inhibition (BV-2 [4]): Dose-dependent effect | viability at 24 h, 20 µM [1]: 67% | viability at 24 h, 2 µM [6]: 93% | Activity (BV-2 [2]): 8 µM | viability at 24 h, 10 µM [3]: 73% | viability at 24 h, 5 µM [7]: 82%

C=C1C(=O)C[C@]2(O)[C@H](O)C3=C(CC(C)(C)C3=O)[C@]12C
viability at 24 h, 20 µM [1]: 69% | viability at 24 h, 2 µM [6]: 95% | Activity (BV-2 [2]): 10 µM | viability at 24 h, 10 µM [3]: 89% | viability at 24 h, 5 µM [7]: 95%

C[C@@H]1C(=O)C[C@]2(O)C[C@@]3(O)CC(C)(C)C[C@H]3[C@]12C
viability at 24 h, 20 µM [1]: 83% | Activity (BV-2 [2]): 12 µM

C=C1C(=O)C[C@@]2(OC)C[C@]3(O)CC(C)(C)C[C@@H]3[C@]12C
viability at 24 h, 20 µM [1]: 11% | viability at 24 h, 2 µM [6]: 47% | Activity (BV-2 [2]): 4 µM | viability at 24 h, 10 µM [3]: 11% | viability at 24 h, 5 µM [7]: 30%

C[C@@H]1[C@@H](O)C[C@]2(O)C=C3C(=CC(C)(C)[C@@H]3O)[C@]12C
viability at 24 h, 20 µM [1]: 93% | Activity (BV-2 [2]): 11 µM

C=C1C(=O)C=C2C=C3[C@@H](O)C(C)(C)C[C@@]3(O)[C@]12C
inhibition at 5 µM (BV-2 [8]): 53% | inhibition (BV-2 [4]): Dose-dependent effect | viability at 24 h, 20 µM [1]: 39% | viability at 24 h, 2 µM [6]: 94% | Activity (BV-2 [2]): 8 µM | viability at 24 h, 10 µM [3]: 77% | viability at 24 h, 5 µM [7]: 87%

C[C@H]1C(=O)C=C2C=C3C(=O)C(C)(C)C[C@@]3(O)[C@@]21C
viability at 24 h, 20 µM [1]: 11% | Activity (BV-2 [2]): 4 µM | viability at 24 h, 10 µM [3]: 23%

C[C@@H]1[C@@H](O)C[C@]2(O)[C@H](O)[C@H]3CC(C)(C)C[C@H]3[C@]12C
viability at 24 h, 20 µM [1]: 83% | Activity (BV-2 [2]): 12 µM
